From ChEMBL document CHEMBL1921703 (Eur J Med Chem, 2011)

Tests used:
[1] = system: Brain; test: Prodrug conversion in mouse brain homogenate assessed as naproxen release at 250 uM/mL by HPLC analysis; assay type: ADME, tissue-based; settings: in vitro, TDE = time-dependent effect
In short: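 Prodrugs were incubated at 37 °C for up to 90 min in mouse brain homogenate (1:5 w/v in pH 7.4 phosphate buffer). […] Peak areas were normalised to the reference prodrug peak at 15 min, SD n = 3.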

[2] = system: Plasma; test: Prodrug conversion in Kunming mouse plasma assessed as compound hydrolysis to naproxen at dose equivalent to 10 mg/kg, iv of naproxen measured by HPLC analysis; assay type: ADME, organism-based; design: dose 10 mg/kg, route intravenous; settings: in vivo
[3] = Metabolic stability in mouse plasma assessed as half life at 250 umol/mL by HPLC analysis; assay type: ADME, cell-free
In short: (§1)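 Mouse plasma, diluted with two volumes of water, or brain homogenate (1:5 w/v in cold pH 7.4 phosphate buffer) was spiked with methanol stock (1:4 v/v) and incubated at 37 °C. Aliquots taken at 0–90 min were quenched with acetonitrile and centrifuged. Remaining prodrug was measured by HPLC-UV at 238 nm. Rate constant came from ln(peak area) regression against time, and half-life followed from it.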

[4] = system: Heart; test: Drug uptake in Kunming mouse heart assessed as naproxen level at dose equivalent to 10 mg/kg, iv of naproxen administered as single dose measured by HPLC analysis; assay type: ADME, organism-based; design: dose 10 mg/kg, route intravenous; settings: in vivo
[5] = system: Brain; test: AUC (0 to t) in Kunming mouse brain at dose equivalent to 10 mg/kg, iv of naproxen administered as single dose; assay type: ADME, organism-based; design: dose 10 mg/kg, route intravenous; settings: in vivo
[6] = Chemical stability of the compound in phosphate buffer at pH 2.5 assessed as first order rate constant of compound disappearance at 250 umol/mL by HPLC analysis; assay type: physicochemical
In short: (§2)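 Each compound, added as methanol stock, was incubated in phosphate buffer at pH 2.5, 5.0, 7.4 or 8.0 (1:4 v/v) at 37 °C. Samples were taken at 0, 1, 3, 6, 12 and 24 h. Remaining ester was measured by HPLC-UV at 238 nm on C18 with methanol-water 80:20. The pseudo-first-order rate constant came from linear regression of ln(peak area) against time, and half-life followed from it.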

[7] = system: Plasma; test: AUC (0 to t) in Kunming mouse plasma at dose equivalent to 10 mg/kg, iv of naproxen administered as single dose; assay type: ADME, organism-based; design: dose 10 mg/kg, route intravenous; settings: in vivo
[8] = system: Kidney; test: Drug uptake in Kunming mouse kidney assessed as naproxen level at dose equivalent to 10 mg/kg, iv of naproxen administered as single dose measured by HPLC analysis; assay type: ADME, organism-based; design: dose 10 mg/kg, route intravenous; settings: in vivo
[9] = Chemical stability of the compound in phosphate buffer at pH 7.4 assessed as half life at 250 umol/mL by HPLC analysis; assay type: physicochemical; in short: as §2
[10] = system: Liver; test: Drug uptake in Kunming mouse liver assessed as naproxen level at dose equivalent to 10 mg/kg, iv of naproxen administered as single dose measured by HPLC analysis; assay type: ADME, organism-based; design: dose 10 mg/kg, route intravenous; settings: in vivo
[11] = Chemical stability of the compound in phosphate buffer at pH 5 assessed as half life at 250 umol/mL by HPLC analysis; assay type: physicochemical; in short: as §2
[12] = Chemical stability of the compound in phosphate buffer at pH 5 assessed as first order rate constant of compound disappearance at 250 umol/mL by HPLC analysis; assay type: physicochemical; in short: as §2
[13] = Chemical stability of the compound in phosphate buffer at pH 8.0 assessed as half life at 250 umol/mL by HPLC analysis; assay type: physicochemical; in short: as §2
[14] = Chemical stability of the compound in phosphate buffer at pH 8.0 assessed as first order rate constant of compound disappearance at 250 umol/mL by HPLC analysis; assay type: physicochemical; in short: as §2
[15] = Chemical stability of the compound in phosphate buffer at pH 7.4 assessed as first order rate constant of compound disappearance at 250 umol/mL by HPLC analysis; assay type: physicochemical; in short: as §2
[16] = system: Muscle tissue; test: Drug uptake in Kunming mouse muscle assessed as naproxen level at dose equivalent to 10 mg/kg, iv of naproxen administered as single dose measured by HPLC analysis; assay type: ADME, organism-based; design: dose 10 mg/kg, route intravenous; settings: in vivo
[17] = Metabolic stability in mouse brain homogenate assessed as half life at 250 umol/mL by HPLC analysis; assay type: ADME, tissue-based; in short: as §1
[18] = system: Brain; test: Metabolic stability in mouse brain homogenate assessed as first order rate constant of compound disappearance at 250 umol/mL by HPLC analysis; assay type: ADME, tissue-based; in short: as §1
[19] = Chemical stability of the compound in phosphate buffer at pH 2.5 assessed as half life at 250 umol/mL by HPLC analysis; assay type: physicochemical; in short: as §2
[20] = system: Plasma; test: Metabolic stability in mouse plasma assessed as first order rate constant of compound disappearance at 250 umol/mL by HPLC analysis; assay type: ADME, cell-free; in short: as §1
[21] = in vivo; settings: Kunming, mouse, brain, iv, 10 mg/kg
[22] = in vivo; settings: Kunming, mouse, brain, iv, 10 mg/kg; remark: listed apart in the source
[23] = in vivo; settings: Kunming, mouse, brain, iv, 10 mg/kg; remark: listed apart in the source

Structure (SMILES) | Drug metabolism [1] | Drug metabolism [2] | half-life at 250 umol/mL [3] | Drug uptake [4] | AUCt [5] | Activity [6] | AUCt [7] | Drug uptake [8] | half-life at 250 umol/mL [9] | Drug uptake [10] | half-life at 250 umol/mL [11] | Activity [12] | half-life at 250 umol/mL [13] | Activity [14] | Activity [15] | Drug uptake [16] | half-life at 250 umol/mL [17] | Activity [18] | half-life at 250 umol/mL [19] | Activity [20] | other results
COc1ccc2cc([C@H](C)C(=O)OCC/C(SSCc3ccccc3)=C(\C)N(C)C=O)ccc2c1 | tde | Active | 0.987 h | Active | 3307.75 µg·min/g | 5.05 ×10⁻² /hr | 8834.7 µg/min/mL | Active | 62.4 h | Active | 24.7 h | 2.81 ×10⁻² /hr | 33.8 h | 2.05 ×10⁻² /hr | 1.11 ×10⁻² /hr | Active | 0.418 h | 2.76 ×10⁻² /min | 13.7 h | 1.17 ×10⁻² /min | 
COc1ccc2cc([C@H](C)C(=O)OCC/C(SSCc3ccccc3)=C(\C)N(C=O)CC(=O)OC[C@H]3O[C@H](O)[C@H](O)[C@@H](O)[C@@H]3O)ccc2c1 | tde | Active | 0.755 h | Active | 5669.45 µg·min/g | 3.39 ×10⁻² /hr | 13348.87 µg/min/mL | Active | 30.1 h | Active | 24.1 h | 2.87 ×10⁻² /hr | 19.5 h | 3.56 ×10⁻² /hr | 2.3 ×10⁻² /hr | Active | 0.312 h | 3.71 ×10⁻² /min | 20.4 h | 1.53 ×10⁻² /min | 
COc1ccc2cc([C@H](C)C(=O)OCC/C(SSC(C)C)=C(\C)N(C=O)CC(=O)OC[C@H]3O[C@H](O)[C@H](O)[C@@H](O)[C@@H]3O)ccc2c1 | tde | Active | 0.792 h | Active | 6140.77 µg·min/g | 3.19 ×10⁻² /hr | 16185.44 µg/min/mL | Active | 51 h | Active | 34 h | 2.04 ×10⁻² /hr | 28.6 h | 2.42 ×10⁻² /hr | 1.36 ×10⁻² /hr | Active | 0.343 h | 3.37 ×10⁻² /min | 21.7 h | 1.46 ×10⁻² /min | 
COc1ccc2cc([C@H](C)C(=O)O)ccc2c1 [NAPROXEN] |  |  |  |  |  |  | 3812.35 µg/min/mL |  |  |  |  |  |  |  |  |  |  |  |  |  | Cmax [21]: 17100 ng/g; Tmax [22]: 0.75 h; MRT [23]: 1.41 h

Now from value to compound, other results behind:

Drug metabolism [1] | Drug metabolism [2] | half-life at 250 umol/mL [3] | Drug uptake [4] | AUCt [5] | Activity [6] | AUCt [7] | Drug uptake [8] | half-life at 250 umol/mL [9] | Drug uptake [10] | half-life at 250 umol/mL [11] | Activity [12] | half-life at 250 umol/mL [13] | Activity [14] | Activity [15] | Drug uptake [16] | half-life at 250 umol/mL [17] | Activity [18] | half-life at 250 umol/mL [19] | Activity [20] | Structure (SMILES) | other results
tde | Active | 1.48 h | Active | 3930.87 µg·min/g | 1.3 ×10⁻² /hr | 10353.27 µg/min/mL | Active | 114 h | Active | 107 h | 0.645 ×10⁻² /hr | 23.8 h | 2.91 ×10⁻² /hr | 0.607 ×10⁻² /hr | Active | 1.68 h | 0.683 ×10⁻² /min | 53.3 h | 0.782 ×10⁻² /min | COc1ccc2cc([C@H](C)C(=O)OC[C@H]3O[C@H](O)[C@H](O)[C@@H](O)[C@@H]3O)ccc2c1 | 
tde | Active | 0.657 h | Active | 4716.88 µg·min/g | 4.34 ×10⁻² /hr | 12914.16 µg/min/mL | Active | 27.2 h | Active | 23.5 h | 2.95 ×10⁻² /hr | 25 h | 2.77 ×10⁻² /hr | 2.55 ×10⁻² /hr | Active | 0.243 h | 4.74 ×10⁻² /min | 16 h | 1.77 ×10⁻² /min | CCSS/C(CCOC(=O)[C@@H](C)c1ccc2cc(OC)ccc2c1)=C(/C)N(C=O)CC(=O)OC[C@H]1O[C@H](O)[C@H](O)[C@@H](O)[C@@H]1O | 
